# Measurements from PubChem BioAssay AID504383 (The Scripps Research Institute Molecular Screening Center, 2011).
# About 1,200 (48%) of roughly 2,500 compounds were called active.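 Rule for the calls: active = mean activation above the low control average plus 3 SD, as set in the primary screen (cut at about 12% in these data); inactive = the rest.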 So high a share suggests a set chosen from earlier hits. The list shows a part of the results.
# Biological target: Troponin I, cardiac muscle (Homo sapiens) + Troponin T, cardiac muscle (Homo sapiens) + Troponin C, slow skeletal and cardiac muscles (Homo sapiens) (UniProt P19429+P45379+P63316)
# Experiment: calcium sensitizers of cardiac thin filaments – biochemical, IANBD-TnC fluorescence, triplicate, confirmation (AID 504383);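 note: 0% = DMSO at 0.472 mM calcium and 100% = DMSO at 2.9 mM calcium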
# Details: IANBD-labeled cardiac RTF, Ca2+ sensitivity fluorescence; at 7.2 µM; hits give high values; scaled from EC20 to saturating calcium; tested at EC20 calcium, 0.472 mM
# In short: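 System: Labelled thin filament complex | Technique: Filament fluorescence intensity | Benchmarks: Low control EC20 calcium, high control EC100 calcium | Timing: 15 min at 25 °C | Compound dosing: One dose, 7.2 µM nominal | Probe or stimulus: Ca2+ 0.472 mM, EC20 level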
row,Structure (SMILES),activation
1,CC1(C)CC(N2CCCC2)=CC(=[N+]2CCCCC2)C1,16% (active)
2,COc1cc(-c2c(-c3ccc4c(c3)OCO4)noc2C)ccc1F,37.8% (active)
3,CC1=C(C(=O)N(C)C)C(c2ccc(C)s2)NC(=S)N1 (stereo unspecified),0.74% (inactive)
4,Cc1ccc(Cl)c(NC(=O)CN(C)CC(=O)Nc2ccc(F)c(F)c2F)c1Cl,2.04% (inactive)
5,N#C/C(=C\c1ccc(N2CCOCC2)o1)C(=O)NC1CCCCC1,28.9% (active)
6,N#CC12COC3(CCCCC3C1(C#N)C#N)OC2=N (stereo unspecified),2.01% (inactive)
7,CC(=O)Nc1ccc(N2C(=O)c3cccc4c(O)ccc(c34)C2=O)cc1,2.36% (inactive)
8,COCCN1C(=O)N[C@@H](c2cccc(C(F)(F)F)c2)C(C(=O)OC)=C1C,42.1% (active)
9,CCCN(CCC)S(=O)(=O)c1ccc(C(=O)OCCN2C(=O)c3cccc4c(N5CCOCC5)ccc(c34)C2=O)cc1,16.2% (active)
10,COc1ccc(C2C(C(C)=O)=C(C)N=c3s/c(=C\c4cc(C)n(C)c4C)c(=O)n32)c(OC)c1 (stereo unspecified),15% (active)
11,CN(C)c1ccc(/C=N/NC(=O)c2cnc3ccccc3c2)cc1,6.1% (inactive)
12,COc1cc(/C=C/C(=O)c2ccc3c(c2)OCO3)cc(Cl)c1O,15.6% (active)
13,CCN1/C(=C\C=C(C(C)=O)C(C)=O)Sc2ccccc21,9.03% (inactive)
14,COC(=O)CCN(C(=O)c1ccc([N+](=O)[O-])cc1)c1ccccn1,19.7% (active)
15,CC(C)Sc1nc2ccc(Br)cc2[nH]1,56.5% (active)
16,N#CC1(NC(=O)CN2CCN(S(=O)(=O)c3ccccc3F)CC2)CCCC1,2.39% (inactive)
17,Cc1ccc(S(=O)(=O)/N=C2/NC(=O)/C(=C/c3cc([N+](=O)[O-])ccc3O)S2)cc1,4.75% (inactive)
18,COc1cccc(C(=O)Nc2cc(C(=O)NCc3ccc(C)cc3)ccc2N2CCC3(CC2)CC(c2cccc(Br)c2)=NO3)c1,5.62% (inactive)
19,O=C1c2cccc3c(O)ccc(c23)C(=O)N1Cc1ccccc1,33.7% (active)
20,Cc1cc(C)c(C#N)c(Sc2nnnn2-c2ccccc2)n1,27.6% (active)
21,Cn1c(CN2CCCC2)nc2cc(NC(=O)COc3ccc([N+](=O)[O-])cc3)ccc21,8.98% (inactive)

row,Structure (SMILES),activation
1,CC(=O)c1cc(NC(=O)c2ccc(Cl)cc2)c(=O)oc1/C=C/N(C)C,5.44% (inactive)
2,CCCCN=C1N/C(=C\c2ccco2)C(=O)N1c1ccccc1,370% (active)
3,CN(C)C=Nc1c(Br)cc(Br)c2nonc12,31.3% (active)
4,Cc1noc(NS(=O)(=O)c2ccc(NC(=O)CSc3nc4c(cc3C#N)CCC4)cc2)c1C,12.5% (active)
5,Cc1ccc(C(=O)COC(=O)C2CCC2)cc1,9.89% (inactive)
6,COc1ccc(/C=N/NC(=O)c2cc(OC)c(OC)c(OC)c2)cc1CN1CCc2cc(OC)c(OC)cc2C1C (stereo unspecified),28.3% (active)
7,Fc1ccc(CN2CCCN(C(=S)Nc3ccc(F)cc3)CC2)cc1,54% (active)
8,C/C(=N/NC(=O)Nc1ccccc1)c1ccc(C)cc1,9.45% (inactive)
9,CCCCn1c(=O)[nH]c2nc3cc(N)ccc3nc2c1=O,0.26% (inactive)
10,COc1ccc2nc(C)c3cc(C)oc3c2c1,71.2% (active)
11,O=C(Cn1c(=O)c(=O)n(Cc2ccccc2)c2ccc(Cl)cc21)Nc1ccc(F)cc1F,1.32% (inactive)
12,COC(=O)c1sccc1Oc1ccc(Cl)cc1N1C(=O)CCC1=O,8.17% (inactive)
13,Cc1ccc(S(=O)(=O)NC(C)(C)CN2CCC(Cc3ccccc3)CC2)cc1,21.5% (active)
14,O=C(NCc1ccccc1)C1=C[C@H](C2CC2)C[C@H](OCc2ccc(CO)cc2)O1,-0.14% (inactive)
15,Nc1cccc2c1C(=O)N(c1ccccc1)C2=O,7.13% (inactive)
16,COc1ccc(C(=O)c2ccsc2N)cc1,22% (active)
17,O=C(Oc1cc2oc(=O)c3c(c2cc1Cl)CCCC3)c1cccs1,1.37% (inactive)
18,CCCNC(=O)c1ccc(N2CCC3(CC2)CC(c2cccc(Br)c2)=NO3)c(NC(=O)c2cccc(C)c2)c1,9.93% (inactive)
19,C[C@H](CO)N1C[C@H](C)[C@@H](CN(C)Cc2ccncc2)Oc2c(NS(=O)(=O)c3ccc(F)cc3)cccc2C1=O,10.3% (inactive)
20,NC(=O)N/N=C/c1ccc(N2CCOCC2)s1,3.82% (inactive)
21,CCCN(CCC)C(=O)C1c2ccccc2Oc2ccccc21,16.6% (active)

row,Structure (SMILES),activation
1,COc1ccc(CN(Cc2cccn2C)S(=O)(=O)c2ccccc2)cc1,9.11% (inactive)
2,CC(=O)Nc1ccc(SCC(=O)NNC(=O)CN(C)S(=O)(=O)c2ccc(C)cc2)cc1,98% (active)
3,CC(C)(C)c1ccc(C(=O)NC(=S)Nc2ccc(N3CCOCC3)cc2)cc1,0.7% (inactive)
4,COc1ccc(C2C(C#N)=C(N)SC(N)=C2C#N)cc1OC,6.65% (inactive)
5,CC1(C)CC(=O)c2sc(NC(=O)Cc3cccs3)nc2C1,4.44% (inactive)
6,CCOC(=O)C1=C(COC(=O)c2ccc3ccccc3c2O)NC(=O)NC1C (stereo unspecified),6.83% (inactive)
7,O=C(Nc1ccc(S(=O)(=O)Nc2ncccn2)cc1)c1nn(Cc2ccccc2)c(=O)c2ccccc12,736% (active)
8,CCCCc1ccc(NC(=O)N2CCNC(=O)C2CC(=O)Nc2ccsc2C(=O)OC)cc1 (stereo unspecified),5.97% (inactive)
9,COc1cccc2c1C(=O)c1c(O)c3c(c(O)c1C2=O)C[C@@](O)(C(=O)CO)C[C@@H]3O[C@H]1C[C@H](N)[C@H](O)[C@H](C)O1,3.66% (inactive)
10,CN1C(=O)c2cccc3c(N(C)C)ccc(c23)C1=O,223% (active)
11,S=C(NC1CC1)NC1CCCc2ccccc21 (stereo unspecified),7.09% (inactive)
12,CN1CCN(S(=O)(=O)c2cccc(C(=O)Oc3cccc(Br)c3)c2)CC1,11.4% (inactive)
13,Cc1cc2nc(C3CCCN(C(=O)NCc4ccccc4)C3)[nH]c2cc1C (stereo unspecified),35.4% (active)
14,COc1cccc2c1OC1(C)CC2NC(=O)N1Cc1ccccc1 (stereo unspecified),10.4% (inactive)
15,CCOC(=O)c1c(-c2ccc(C)cc2)csc1NC(=O)/C(C#N)=C/c1ccc(O)c(OC)c1,4.04% (inactive)
16,O=C(CSc1ccc(Cl)cc1)Nc1nnc(-c2cccc([N+](=O)[O-])c2)s1,-1.31% (inactive)
17,COc1cc(C(=O)Oc2ccccc2/C=N/NC(=O)c2ccc(Cl)cc2)cc(OC)c1OC,61.8% (active)
18,C#CC[N+](C)(C)CCCCCCCCCC,45.3% (active)
19,CCN(C(=O)c1cnc(NC(C)C)cc1C(F)(F)F)c1ccc(Cl)cc1,4.41% (inactive)
